Bioassay records as filed in PubChem BioAssay.
An excerpt weighted towards active compounds, which were near 2.5% of everything screened.
NR2E3 ag-1 = activates human NR2E3 receptor; actives 0.35% (n = 360,000); Q9Y5X4; inhibition of corepressor binding, % at 3.98 µM; CHO-S Gal4-NCOR/VP16-NR2E3 two-hybrid, luciferase;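 active = inhibition above the mean of all tested compounds plus 3 SD, cut at about 70% in these data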;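 note: 0% = DMSO with NR2E3 transfected cells and 100% = cells lacking NR2E3 construct; higher means lower luciferase signal from less NR2E3 corepressor binding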
proKLK7 act = proKLK7 (human) activation, primary screen; purified proKLK7, EDANS-DABCYL substrate fluorescence; 100% is mature enzyme control, 0% vehicle; AID 652039; actives 0.9% (n = 370,000); activation, % at 7 µM; P49862;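 active = activation above the mean of all tested compounds plus 3 SD, computed per campaign excluding outliers beyond control limits, cut at about 13% in these data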
ADAM10 inh = inhibits human ADAM10; actives 0.62% (n = 370,000); AID 720582; O14672; inhibition, % at 7 µM; recombinant ADAM10, EDANS/DABCYL FRET peptide cleavage, 3 h;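 active = inhibition above a per-campaign cutoff equal to the mean of compounds falling between control-based bounds plus 3 SD, cut at about 20% in these data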;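 note: 0% = DMSO wells while the 100% control is not disclosed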
Target sequence (O14672 214-748 limits assumed): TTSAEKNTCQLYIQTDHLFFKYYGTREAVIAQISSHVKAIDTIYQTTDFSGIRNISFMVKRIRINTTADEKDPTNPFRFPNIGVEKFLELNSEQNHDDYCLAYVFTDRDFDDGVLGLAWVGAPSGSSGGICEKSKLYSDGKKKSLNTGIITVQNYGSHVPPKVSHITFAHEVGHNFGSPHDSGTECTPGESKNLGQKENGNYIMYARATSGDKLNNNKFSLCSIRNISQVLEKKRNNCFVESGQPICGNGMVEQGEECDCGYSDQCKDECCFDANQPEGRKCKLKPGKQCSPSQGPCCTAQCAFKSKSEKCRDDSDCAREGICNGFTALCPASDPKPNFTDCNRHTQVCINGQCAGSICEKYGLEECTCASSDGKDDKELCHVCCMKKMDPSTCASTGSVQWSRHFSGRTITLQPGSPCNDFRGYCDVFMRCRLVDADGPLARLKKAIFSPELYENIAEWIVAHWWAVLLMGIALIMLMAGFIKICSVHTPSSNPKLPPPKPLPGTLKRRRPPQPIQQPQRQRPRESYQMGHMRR
NR2E3 ag-2 = agonists of human nuclear receptor NR2E3; Q9Y5X4; GST-NR2E3/biotin-RetCOR TR-FRET, 1536-well; inhibition of corepressor binding, % at 4.78 µM; actives 0.12% (n = 320,000); AID 2300;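 active = percent inhibition above the cutoff of mean plus 3 SD of all tested compounds, set per screening campaign, cut at about 20% in these data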;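 note: 0% = DMSO wells and 100% = biotin wells as full block of FRET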
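Test system – NR2E3–RetCOR corepressor complex · Quantity – NR2E3 fusion 1.35 nM · Buffer or medium – Tris pH 7.5 · Incubation – Compound–protein incubation for 5 h at 4 °C · Technique – TR-FRET, Eu(K)-anti-GST donor, streptavidin-D2 acceptor, ex 340, em 617/671 nm · Evaluation – percent inhibition of 671/617 nm emission ratio versus biotin and DMSO controls · Plate – 1536-well format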
GASC-1 inh = human JMJD2C demethylase inhibition. GST-JMJD2C(1-420) H3K9me3 demethylation, DELFIA europium. actives 0.069% (n = 330,000). Q9H3R0. inhibition, % at 2.35 µM;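 active = more than half of a compound's replicate wells show inhibition beyond 50%, single wells judged on their own value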;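 note: signal counts dimethyl H3K9 product captured on neutravidin plate; 0% = median of DMSO wells and 100% = 0.3 times that DMSO median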
ADAM17 inh = ADAM17 inhibition, QFRET primary screen; recombinant ADAM17, EDANS/DABCYL FRET peptide cleavage; inhibition, % at 6.95 µM; actives 0.83% (n = 370,000); AID 720648;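 active = inhibition above the mean of compounds lying between control limits plus 3 SD, set per campaign, cut at about 8.5% in these data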;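 note: 0% = DMSO-only wells as the low control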
Active calls of the source: *; i = inactive; nt = not tested or not shown.

SMILES	NR2E3 ag-1	proKLK7 act	ADAM10 inh	NR2E3 ag-2	GASC-1 inh	ADAM17 inh
Oc1ccc(Cl)cc1Cc1cc(Cl)ccc1O	-4	-1	26*	3	54	8
Cc1c(C)c2c(OCC(=O)NC3CC3)cc3c(c2oc1=O)CCC(C)(C)O3	-6	-9	i	1	0	i
COC(=O)[C@]12C[C@H](CC(=O)NCC34CC5CC(CC(C5)C3)C4)C(=O)N(CCc3ccc(OC)c(OC)c3)C1=C[C@H](C1CCCC1)O[C@@H]2C	nt	0	13	nt	nt	5
CCOc1ccc(NC(=O)C2CC(=O)N(C)C(=Nc3ccc4c(c3)OCO4)S2)cc1 (stereo unspecified)	19	0	-7	3	-1	-2
CCCCOc1ccc(C(=O)Nc2ccc(N3CCN(C(C)=O)CC3)cc2)cc1	2	0	-7	1	61*	-2
CO/N=C/CC(=O)c1cnc(-c2ccc(Cl)cc2)s1	-31	0	-8	2	-12	-3
CCOC(=O)[C@@H]1[C@H]2COc3ccc(Br)cc3[C@@H]2N2C(=O)N(c3ccc(Br)cc3)C(=O)[C@]12C	-54	0	3	3	10	-1
COc1ccc(C(=O)NC2CC3CCCC(C2)N3Cc2ccccc2)cc1 (stereo unspecified)	3	0	5	0	60*	2
COc1ccccc1CNC(=O)c1cc(-c2ccccc2)nn1CC1CC(c2cccc([N+](=O)[O-])c2)=NO1 (stereo unspecified)	16	0	20*	6	-7	3
CCN(CC)Cc1c(O)ccc2c(=O)c(-c3ccc4c(c3)OCCO4)coc12	0	4	-464	1	9	-129
CC(C)NC(=O)N(C)C[C@H]1Oc2ccc(NS(=O)(=O)c3ccccc3)cc2C(=O)N([C@H](C)CO)C[C@H]1C	10	0	-3	nt	54*	1
Cc1cc(C)c2c(=N)c3ccccc3n(CCCCCCCCn3c4ccccc4c(=N)c4c(C)cc(C)nc43)c2n1	12	37*	i	nt	nt	-141
CCN(C[C@H]1N[C@@](C)(C(=O)OC)[C@H]2C(=O)N(C)C(=O)[C@@H]12)C(=O)Nc1ccccc1	2	0	-11	nt	54*	-1
COc1ccc2c(c1)OC[C@H]1[C@H]2N2C(=O)c3ccc(C)cc3NC(=O)[C@@]2(C)[C@H]1c1ccccc1	19	-1	16	nt	nt	9.6*
CCOc1ccccc1NC(=O)C(=O)N/N=C/c1cc(Br)ccc1O	-1	-1	-4	3	-24	-5
Cc1cccc(C(=O)N/N=C/C(C)Cc2ccc3c(c2)OCO3)c1 (stereo unspecified)	8	0	2	-2	67*	0
Cc1cccc(-c2cccc3[nH]c4c(c23)CCN2C(=O)[C@H]3[C@H](C)ON(C)[C@H]3C[C@@H]42)c1	nt	-18	-380	nt	nt	-123
CCCCNC(=S)NC(C)(C)CO	-12	0	-1	2	-4	-4
CC(=O)c1cccc(NC(=O)C2Cc3c(-c4ccco4)ccnc3O2)c1 (stereo unspecified)	29	0	4	nt	nt	-2
CNc1nnc(-c2ccc(N(C)C)cc2)s1	-93	40*	i	0	8	i
S=C(Nc1ccc(Cl)c(Cl)c1)NC1CCN(Cc2ccccc2)CC1	34	0	20*	0	-12	4
Cc1ccc2ccc(C(Nc3ccccn3)c3ccccc3)c(O)c2n1 (stereo unspecified)	-31	1	25*	-1	44	8
O=C(C1=C[C@@H](c2ccc(C(F)(F)F)cc2)C[C@@H](OCc2ccc(CO)cc2)O1)N1CCN(Cc2ccc3c(c2)OCO3)CC1	13	0	28*	4	10	8
COc1ccc(C(=O)c2ccc3oc(-c4ccc(OC)cc4)c(-c4ccc(O)cc4)c3c2)cc1	-23	0	5	nt	2	8.6*
O=C(c1ccc(CSc2nc3ccncc3[nH]2)cc1)N1CCCCCC1	-71	0	2	1	4	-4
SMILES	NR2E3 ag-1	proKLK7 act	ADAM10 inh	NR2E3 ag-2	GASC-1 inh	ADAM17 inh
CC(C)OC(=O)c1cccnc1N1CCN(c2cccc(Cl)c2)CC1	-29	0	-1	1	-13	-1
COc1ccc(C(=O)N[C@H]2CCCCNC2=O)cc1OC1CCN(C(C)C)CC1	3	1	-1	-1	1	-4
Cc1cccc2sc(NC(=O)C3CCN(S(=O)(=O)c4cc([N+](=O)[O-])ccc4Cl)CC3)nc12	-19	0	20*	-2	-15	6
COc1ccc(C(=O)Nc2ccccc2C(=O)NCCN2CCOCC2)cc1OC	-4	0	-6	2	-1	-5
C[C@@H]1O[C@@H](OC[C@H]2O[C@@H](Oc3cc(O)c4c(=O)cc(-c5ccc(O)c(O)c5)oc4c3)[C@H](O)[C@@H](O)[C@@H]2O)[C@H](O)[C@H](O)[C@H]1O	-16	nt	nt	nt	100*	nt
CN(C1CCCCC1)S(=O)(=O)c1ccc(NC(=O)c2ccc(Br)o2)cc1	-14	1	20*	0	-5	6
C/C=C(\C)C(=O)OC1[C@H](OC(C)=O)C2(CO)C(CC1(C)C)C1=CCC3C4(C)CCC(O[C@@H]5O[C@H](C(=O)O)[C@@H](O[C@@H]6O[C@H](CO)[C@@H](O)[C@H](O)[C@H]6O)[C@H](O)[C@H]5O[C@H]5O[C@H](CO)[C@@H](O)[C@H](O)[C@H]5O)[C@](C)(CO)C4CCC3(C)[C@]1(C)C[C@H]2O (stereo partly specified)	106*	nt	nt	nt	nt	nt
Cc1ccc(NC2=C/C(=N\S(=O)(=O)c3cccs3)c3ccccc3C2=O)c(C)c1	108*	nt	nt	7	8	nt
CC(=O)Nc1cccc(-c2ccnc3c2CC(C(=O)Nc2cccc(Oc4ccccc4)c2)O3)c1 (stereo unspecified)	-8	0	18	nt	nt	7
COc1ccc(CS(=O)(=O)/C(Cl)=C(/Cl)C(=O)Nc2ccc(OC)nc2)cc1	74*	nt	nt	-3	18	nt
COC(=O)[C@]12C[C@H](CC(=O)N3CCN(C(=O)c4ccco4)CC3)C(=O)N(Cc3cccc4ccccc34)C1=C[C@H](C(C)(C)C)O[C@@H]2C	nt	1	-1	nt	nt	2
OC[C@H]1CC[C@@H]2O[C@H](CCc3ccc(-c4ccc(F)cc4)cc3)[C@H](n3cc(C4CC4)nn3)C[C@@H]2O1	nt	0	4	nt	nt	3
C=CCn1c(SCc2c(C(=O)OC)sc(N)c2C(=O)OC)nnc1-c1ccc(Br)cc1	-24	0	20*	1	2	4
Cc1ccn(CC(=O)N2CCCC(N3CCN(c4ccccc4F)CC3)C2)n1 (stereo unspecified)	-15	0	-5	nt	-7	-3
CN(C)c1ccc(C(O)c2cc3ccccc3s2)cc1 (stereo unspecified)	-147	0	13	nt	nt	10*
Oc1ccc(-c2n[nH]c(C(F)(F)F)c2-c2ccccc2)c(O)c1	76*	-1	12	1	9	5
COc1ccc(Cl)cc1NC(=O)CN1C(=O)NC2(CCCC2)C1=O	-15	0	4	-1	1	-1
COC(=O)c1c(C)oc2ccc(N(C(=O)c3ccncc3)S(=O)(=O)c3ccccc3)cc12	70*	0	11	-1	-3	1
